Results reported in ChEMBL document CHEMBL4400542, “Epidermal Growth Factor Receptor-Targeted Multifunctional Photosensitizers for Bladder Cancer Imaging and Photodynamic Therapy” (J Med Chem, 2019).
Active and inactive are the calls of the source. The calls are words filed in the database; no cut-off is given here.

Experiments:
[1] = Stability at -4 degC for 2 months; type: physicochemical; details: 1461 h
Summary of the method: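 Photosensitizer formulations in Tween80 or Pluronic F-127 were stored at -4 °C, alongside a -20 °C set, for two months. Stability was judged by visible precipitation and change in pH.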

[2] = Drug accumulation in mitochondria of human T24 cells at 500 nM formulated with 2% pluronic F-127 solution after 24 hrs by mitotracker red based fluorimetry; type: ADME; details: t-24, 24 h, 0.5 µM
[3] = Drug uptake in human UM-UC-3 cells assessed as increase in gray value intensity at 1 uM pretreated for 24 hrs followed by compound washout and measured after 4 hrs by Hoechst 33342 staining based fluorescence microscopy; type: ADME, cell-based; details: umuc3, 4 h
Summary of the method: (§1)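 Cells pre-incubated 24 h with free erlotinib before PS addition. Legend describes PS at 1 uM or erlotinib at 3 uM for 4 h, then three warm PBS washes. Imaged by fluorescence microscopy; grey value per field normalized to cell count, triplicate wells, each imaged in triplicate.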

[4] = Drug accumulation in lysosomes of human UM-UC-3 cells at 500 nM formulated with 2% pluronic F-127 solution after 24 hrs by lysosphere green based fluorimetry; type: ADME, subcellular, Lysosome; details: umuc3, 24 h, 0.5 µM
UMUC3 [5] = experiment: Photo-activated cytotoxicity against human UM-UC-3 cells assessed as reduction in cell viability preincubated for 24 hrs followed by 1 J/cm2 light irradiation and measured after 48 hrs formulated with 1% tween 80 solution by MTT assay; type: functional, cell-based; details: UMUC3, light or radiation study
Summary of the method: (§2)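 Cells plated at 10k per well, allowed 24 h to adhere, then PS added in two-fold dilutions from 1 µM top for 24 h. Irradiated at 665 nm, 1.0 J/cm2 at 3.2 mW/cm2. Viability by MTT 48 h after PDT: about 2 h incubation, formazan dissolved in DMSO, absorbance at 570 nm.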

[6] = Drug accumulation in lysosomes of human T24 cells at 500 nM formulated with 1% tween 80 solution after 24 hrs by lysosphere green based fluorimetry; type: ADME, subcellular, Lysosome; details: t-24, 24 h, 0.5 µM
UMUC3 [7] = experiment: Induction of apoptosis in human UM-UC-3 cells assessed as increase in apoptotic cells at 1 uM in absence of light by Annexin V/propidium iodide-staining based flow cytometry; type: cell-based; details: umuc3, 1 µM
[8] = Drug accumulation in human T24 cells at 500 nM formulated with 2% pluronic F-127 solution after 24 hrs by CARY-fluorimetry; type: ADME, cell-based; details: t-24, 24 h, 0.5 µM
[9] = Drug accumulation in human UM-UC-3 cells at 500 nM formulated with 1% tween 80 solution after 24 hrs by CARY-fluorimetry; type: ADME, cell-based; details: umuc3, 24 h, 0.5 µM
[10] = Drug accumulation in mitochondria of human UM-UC-3 cells at 500 nM formulated with 1% tween 80 solution after 24 hrs by mitotracker red based fluorimetry; type: ADME; details: umuc3, 24 h, 0.5 µM
[11] = Drug accumulation in lysosomes of human T24 cells at 500 nM formulated with 2% pluronic F-127 solution after 24 hrs by lysosphere green based fluorimetry; type: ADME, subcellular, Lysosome; details: t-24, 24 h, 0.5 µM
T-24 [12] = experiment: Photo-activated cytotoxicity against human T24 cells assessed as reduction in cell viability preincubated for 24 hrs followed by 1 J/cm2 light irradiation and measured after 48 hrs formulated with 2% pluronic F-127 solution by MTT assay; type: functional, cell-based; details: T-24, light or radiation study; summary of the method: as §2
[13] = Drug accumulation in mitochondria of human T24 cells at 500 nM formulated with 1% tween 80 solution after 24 hrs by mitotracker red based fluorimetry; type: ADME; details: t-24, 24 h, 0.5 µM
UMUC3 [14] = experiment: Induction of oxidative stress in human UM-UC-3 cells assessed as increase in ROS production at 1 uM in presence of 1 J/cm2 light irradiation and measured at 20 min post light exposure by DCFDA-fluorescence based assay relative to control; type: functional
Summary of the method: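 UMUC3 cells at 10k per well; after 24 h, PS added at 1 µM for 24 h (Tween80 formulation). DCFDA 1 µM for 20 min, fluorescence read (ex 492, em 517). Then 665 nm light, 1 J total at 3.2 mW/cm2, and read again. No-DCFDA background subtracted; 0.05% H2O2 control wells.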

[15] = molecular target: Epidermal growth factor receptor (Homo sapiens) (UniProt P00533); experiment: Inhibition of EGFR autophosphorylation at Ty1068 in human UM-UC-3 cells at 100 nM followed by PDT and measured after 24 hrs by Western blot analysis; type: cell-based
Chain of Epidermal growth factor receptor (Homo sapiens) (P00533 whole entry): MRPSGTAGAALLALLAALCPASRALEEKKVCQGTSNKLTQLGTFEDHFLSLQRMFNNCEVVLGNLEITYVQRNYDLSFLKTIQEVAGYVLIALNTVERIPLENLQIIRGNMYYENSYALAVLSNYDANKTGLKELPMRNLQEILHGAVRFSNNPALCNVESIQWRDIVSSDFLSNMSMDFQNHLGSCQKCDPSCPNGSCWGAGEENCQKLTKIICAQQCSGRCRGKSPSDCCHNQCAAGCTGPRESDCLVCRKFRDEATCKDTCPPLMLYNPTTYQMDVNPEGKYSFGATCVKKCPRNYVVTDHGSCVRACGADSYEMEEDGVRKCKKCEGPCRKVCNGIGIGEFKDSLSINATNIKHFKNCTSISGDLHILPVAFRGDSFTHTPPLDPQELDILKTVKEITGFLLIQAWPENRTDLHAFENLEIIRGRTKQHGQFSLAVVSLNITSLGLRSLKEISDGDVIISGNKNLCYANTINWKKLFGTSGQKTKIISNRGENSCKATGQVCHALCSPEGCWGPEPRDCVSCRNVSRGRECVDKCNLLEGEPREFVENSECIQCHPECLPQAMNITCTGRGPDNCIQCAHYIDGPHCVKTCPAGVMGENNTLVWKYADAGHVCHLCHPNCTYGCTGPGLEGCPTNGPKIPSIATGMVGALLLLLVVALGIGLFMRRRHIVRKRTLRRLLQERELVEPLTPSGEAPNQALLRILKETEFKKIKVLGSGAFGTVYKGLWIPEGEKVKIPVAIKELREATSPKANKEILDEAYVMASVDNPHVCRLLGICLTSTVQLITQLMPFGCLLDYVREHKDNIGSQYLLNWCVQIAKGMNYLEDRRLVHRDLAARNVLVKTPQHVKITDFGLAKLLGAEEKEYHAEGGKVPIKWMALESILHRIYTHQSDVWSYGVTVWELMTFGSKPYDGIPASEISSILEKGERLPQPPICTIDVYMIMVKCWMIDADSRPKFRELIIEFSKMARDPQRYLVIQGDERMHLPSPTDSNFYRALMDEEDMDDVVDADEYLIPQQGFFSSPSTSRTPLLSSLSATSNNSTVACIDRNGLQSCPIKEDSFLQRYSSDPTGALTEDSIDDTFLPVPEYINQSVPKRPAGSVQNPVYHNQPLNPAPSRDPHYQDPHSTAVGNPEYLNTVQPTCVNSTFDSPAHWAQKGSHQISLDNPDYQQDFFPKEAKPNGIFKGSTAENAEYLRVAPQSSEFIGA

[16] = Drug accumulation in lysosomes of human UM-UC-3 cells at 500 nM formulated with 1% tween 80 solution after 24 hrs by lysosphere green based fluorimetry; type: ADME, subcellular, Lysosome; details: umuc3, 24 h, 0.5 µM
T-24 [17] = experiment: Induction of apoptosis in human T24 cells assessed as increase in apoptotic cells at 1 uM in absence of light by Annexin V/propidium iodide-staining based flow cytometry; type: cell-based; details: t-24, 1 µM
[18] = Drug accumulation in mitochondria of human UM-UC-3 cells at 500 nM formulated with 2% pluronic F-127 solution after 24 hrs by mitotracker red based fluorimetry; type: ADME; details: umuc3, 24 h, 0.5 µM
T-24 [19] = experiment: Photo-activated cytotoxicity against human T24 cells assessed as reduction in cell viability preincubated for 24 hrs followed by 1 J/cm2 light irradiation and measured after 48 hrs formulated with 1% tween 80 solution by MTT assay; type: functional, cell-based; details: T-24, light or radiation study; summary of the method: as §2
[20] = molecular target: Epidermal growth factor receptor (Homo sapiens) (UniProt P00533); experiment: Inhibition of EGFR autophosphorylation at Ty1068 in human T24 cells at 1 uM followed by PDT and measured after 24 hrs by Western blot analysis; type: cell-based
[21] = Induction of singlet oxygen generation in deaerated toluene at 670 nm assessed as singlet decay life time by femtosecond transient absorption spectroscopy; type: functional
UMUC3 [22] = experiment: Photo-activated cytotoxicity against human UM-UC-3 cells assessed as reduction in cell viability preincubated for 24 hrs followed by 1 J/cm2 light irradiation and measured after 48 hrs formulated with 2% pluronic F-127 solution by MTT assay; type: functional, cell-based; details: UMUC3, light or radiation study; summary of the method: as §2
[23] = molecular target: Epidermal growth factor receptor (Homo sapiens) (UniProt P00533); experiment: Inhibition of EGFR autophosphorylation at Ty1068 in human UM-UC-3 cells at 1 uM followed by PDT and measured after 24 hrs by Western blot analysis; type: cell-based
[24] = Drug accumulation in human UM-UC-3 cells at 500 nM formulated with 2% pluronic F-127 solution after 24 hrs by CARY-fluorimetry; type: ADME, cell-based; details: umuc3, 24 h, 0.5 µM
[25] = Induction of singlet oxygen generation in deaerated toluene at 670 nm assessed as rate of singlet decay by femtosecond transient absorption spectroscopy; type: functional
[26] = Stability at -20 degC for 2 months; type: physicochemical; details: 1461 h
Summary of the method: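 Formulated PS stored at -4 °C or -20 °C for two months; checked for precipitation and pH change.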

[27] = Drug accumulation in human T24 cells at 500 nM formulated with 1% tween 80 solution after 24 hrs by CARY-fluorimetry; type: ADME, cell-based; details: t-24, 24 h, 0.5 µM
[28] = Drug uptake in human T24 cells assessed as increase in gray value intensity at 1 uM pretreated for 24 hrs followed by compound washout and measured after 4 hrs by Hoechst 33342 staining based fluorescence microscopy; type: ADME, cell-based; details: t-24, 4 h; summary of the method: as §1
[29] = Drug uptake in human UM-UC-3 cells assessed as increase in gray value intensity at 500 nM after 48 hrs in presence of gleevec by Hoechst 33342 staining based fluorescence microscopy; type: ADME, cell-based; details: umuc3, 24 h, 0.5 µM, in the assay text read “after 24 hrs” for “after 48 hrs”
Summary of the method: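 Cells plated at 100k per well, grown to 80% confluency, refreshed, then incubated 24 h with PS at 500 nM with or without Gleevec 5 µM. Washed twice with PBS, Hoechst 33342 added, imaged by fluorescence microscopy; grey value normalized to cell number, triplicate groups and images.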

| Stability [1] | Drug uptake [2] | Drug uptake [3] | Drug uptake [4] | Drug uptake [6] | Drug uptake [8] | Drug uptake [9] | Drug uptake [10] | Drug uptake [11] | Drug uptake [13] | inhibition [15] | Drug uptake [16] | Drug uptake [18] | inhibition [20] | Structure (SMILES) | IC50 (UMUC3 [5]) [nM] | Activity (UMUC3 [7]) | IC50 (T-24 [12]) [nM] | fold change (FC) (UMUC3 [14]) | Activity (T-24 [17]) | IC50 (T-24 [19]) [nM] | other results |
| --- | --- | --- | --- | --- | --- | --- | --- | --- | --- | --- | --- | --- | --- | --- | --- | --- | --- | --- | --- | --- | --- |
| Stable | Active | Active | Active | Active | Active | Active | Active | Active | Active | Active | Active | Active | inactive | CCC1=C(C)c2cc3[nH]c(cc4nc(c5c6[nH]c(cc1n2)c(C)c6C(=O)C5)[C@@H](CCC(=O)OC)[C@@H]4C)c(C)c3C(C)OCc1cccc(I)c1 (stereo partly drawn) | 95.2 | Non-Toxic | 178 | 2.5 | Non-Toxic | 73.7 | Time [21]: 1 nanoseconds; IC50 (UMUC3 [22]): 200 nM; inhibition [23]: inactive; Drug uptake [24]: Active; K [25]: 1 ×10⁹ /s; Stability [26]: Stable; Drug uptake [27]: Active; Drug uptake [28]: Active; Drug uptake [29]: Active |
| Stable | Active | Not Active | Active | Active | Active | Active | Active | Active | Active | Active | Active | Active | Active | CCC1=C(C)c2cc3[nH]c(cc4nc(c5c6[nH]c(cc1n2)c(C)c6C(=O)C5)[C@@H](CCC(=O)NCc1cccc(I)c1)[C@@H]4C)c(C)c3C(C)OCc1cccc(C#Cc2cccc(Nc3ncnc4cc(OCCOC)c(OCCOC)cc34)c2)c1 (stereo partly drawn) | 608 | Non-Toxic | 1260 | 0.9 | Non-Toxic | 1030 | Time [21]: 83 pS; IC50 (UMUC3 [22]): 326 nM; inhibition [23]: Active; Drug uptake [24]: Active; K [25]: 1.2 ×10¹⁰ /s; Stability [26]: Stable; Drug uptake [27]: Active; Drug uptake [28]: Active; Drug uptake [29]: Not Active |
